This is a sample that favours compounds with a hit; in the whole collection about 2.2% have one here.
Redox H2O2 prof – compounds producing H2O2 with reducing agent – biochemical, NIH compound library profiling, artefact control for MLSCN library redox annotation, primary screen | DTT-dependent redox cycling H2O2, phenol red/HRP absorbance; 100% = 100 µM peroxide control, 0% = buffer | 200,000 tested, 0.03% active | activation, % at 10 µM | AID 878, 2007;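 active = activation of at least 50% relative to the plate's high and low controls in the primary single-dose screen; inactive = activation below 50%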;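 also: compound incubated with DTT at 0.8 mM final as the reducing agent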
RBBP9 inhibitor – human RBBP9 inhibitors, primary screen, biochemical, fluorescence polarization, FP-Rh probe, HTS | recombinant RBBP9 | AID 1515, 2009 | Serine hydrolase RBBP9 (Homo sapiens), O75884 | 220,000 tested, 0.2% active | inhibition, % at 7.94 µM;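 active = inhibition above the campaign mean of all tested compounds plus 3 SD, cut at about 14% in these data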;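 also: plate controls were DMSO wells with RBBP9 for no effect and wells lacking RBBP9 protein for full effect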
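Measured by: FP readout at 525/598 nm; material: recombinant human RBBP9; also added: Serine-hydrolase probe FP-Rh, 375 nM pre-mixing; medium: Tris buffer pH 8.0, NaCl, Pluronic; replication: one well per compound; doses: one concentration, 7.94 µM nominal, 0.794% DMSO; timing: preincubation 30 min plus labeling 45 min at 25 °C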
Wee1 degr inh – Wee1 degradation inhibitors, primary screen, cell-based, HeLa, Wee1K328M-luciferase, luminescence; Wee1-like protein kinase (Homo sapiens), P30291; HeLa Luc-Wee1K328M stability; 100% = proteasome inhibitor MG132 effect; reporter increase, % at 5 µM; 220,000 tested, 1.2% active; AID 1321, 2008;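 active = activation above the mean of all tested compounds plus 3 SD, set per screening run, cut at about 8.8% in these data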;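 also: cells exposed to compound for 20 h before luminescence read; 0% = DMSO alone and 100% = MG132 at 30 µM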
Arbovirus inh – antivirals against arbovirus infection, primary screen, cell-based, full library, 10K replicate subset. AID 1251, 2008. 200,000 tested, 0.37% active. arbovirus infection cell-based antiviral screen. inhibition, % at 10 µM; in the data active = inhibition above about 30%
PKD1 kinase inh – inhibitors of human PKD1 kinase, biochemical, fluorescence polarization. Serine/threonine-protein kinase D1 (Homo sapiens), Q15139. PKD1 kinase fluorescence polarization assay. inhibition, % (no concentration beside the values). 200,000 tested, 0.056% active; in the data active = inhibition above about 50%
p97 ATPase inh – inhibitors of human p97 ATPase, primary screen, biochemical; 220,000 tested, 0.42% active; AID 1481, 2009; recombinant p97 ATPase, Kinase-Glo ATP luminescence, 3 h; Transitional endoplasmic reticulum ATPase (Homo sapiens), P55072; inhibition, % at 8 µM; in the data active = inhibition above about 15%;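 also: 0% = DMSO vehicle and 100% = wells lacking enzyme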
Target sequence (P55072 whole entry, looked up): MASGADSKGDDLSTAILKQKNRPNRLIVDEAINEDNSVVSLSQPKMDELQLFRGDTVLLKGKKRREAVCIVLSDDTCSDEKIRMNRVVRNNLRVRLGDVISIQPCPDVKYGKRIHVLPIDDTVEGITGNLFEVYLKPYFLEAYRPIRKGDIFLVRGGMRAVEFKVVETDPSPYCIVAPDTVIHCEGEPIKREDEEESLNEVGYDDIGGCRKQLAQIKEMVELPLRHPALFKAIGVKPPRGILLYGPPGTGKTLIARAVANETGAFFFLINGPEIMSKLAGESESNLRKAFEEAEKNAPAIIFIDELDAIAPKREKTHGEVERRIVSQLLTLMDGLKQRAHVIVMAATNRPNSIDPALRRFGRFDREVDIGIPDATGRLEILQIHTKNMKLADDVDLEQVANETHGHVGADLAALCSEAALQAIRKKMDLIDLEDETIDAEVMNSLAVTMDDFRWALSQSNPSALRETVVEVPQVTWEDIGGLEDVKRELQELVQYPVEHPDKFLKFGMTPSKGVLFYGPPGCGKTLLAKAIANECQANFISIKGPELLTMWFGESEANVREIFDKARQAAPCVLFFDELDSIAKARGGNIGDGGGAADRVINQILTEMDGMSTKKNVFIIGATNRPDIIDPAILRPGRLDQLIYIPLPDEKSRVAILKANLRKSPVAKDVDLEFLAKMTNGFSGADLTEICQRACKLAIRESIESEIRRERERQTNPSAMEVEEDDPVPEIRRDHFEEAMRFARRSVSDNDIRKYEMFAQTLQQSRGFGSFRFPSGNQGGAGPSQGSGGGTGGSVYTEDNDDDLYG
Starred values were filed as active, the others as inactive.

CCOc1ccc(C(=O)Nc2cccc(C(=O)O)c2C)cc1Cl was read as Redox H2O2 prof 0, RBBP9 inhibitor -5, Wee1 degr inh -2, Arbovirus inh -8, PKD1 kinase inh 4 and p97 ATPase inh 7.
For CCOc1ccccc1N1CC(O)=C(c2nc3ccccc3s2)C1=N the results were Redox H2O2 prof 1, RBBP9 inhibitor -3, Wee1 degr inh 10*, Arbovirus inh -3, PKD1 kinase inh 0 and p97 ATPase inh 5.
Screening COc1ccc(Sc2nc(-c3ccccc3)ncc2C(=O)O)cc1 returned Redox H2O2 prof -1, RBBP9 inhibitor 1, Wee1 degr inh -3, Arbovirus inh 7, PKD1 kinase inh 8 and p97 ATPase inh 6.
c1ccc(C(c2ccccn2)c2ccccn2)cc1 was read as Redox H2O2 prof 0, RBBP9 inhibitor -8, Wee1 degr inh 0, Arbovirus inh 4, PKD1 kinase inh 4 and p97 ATPase inh 4.
`Cc1sc(NC(=O)c2ccc(Cl)s2)c(C(N)=O)c1C` gave Redox H2O2 prof 2, RBBP9 inhibitor -7, Wee1 degr inh 9.6*, Arbovirus inh 8, PKD1 kinase inh -4 and p97 ATPase inh -3.
For O=C(NCCNc1ccc([N+](=O)[O-])cc1)c1cccc(Br)c1 the results were Redox H2O2 prof -1, RBBP9 inhibitor -9, Wee1 degr inh 9.4*, Arbovirus inh 4, PKD1 kinase inh -13 and p97 ATPase inh 1.
For COC(=O)c1ccccc1NC(=O)c1cc(C2CC2)on1 the results were Redox H2O2 prof -1, RBBP9 inhibitor -11, Wee1 degr inh 0, Arbovirus inh 8, PKD1 kinase inh -11 and p97 ATPase inh -7.
`CC(=O)Oc1ccc(C(c2ccc(OC(C)=O)cc2)c2ccccn2)cc1` gave Redox H2O2 prof 0, RBBP9 inhibitor 25*, Wee1 degr inh 5, Arbovirus inh -4, PKD1 kinase inh -3 and p97 ATPase inh 0.
`COc1cccc(-c2csc(N3CCN(C(=S)Nc4ccccc4C)CC3)n2)c1` gave Redox H2O2 prof -1, RBBP9 inhibitor -10, Wee1 degr inh 4, Arbovirus inh -9, PKD1 kinase inh -7 and p97 ATPase inh -2.
For CCOC(=O)N1CCN(C(=O)c2cccn3c(=O)c4sccc4nc23)CC1 the results were Redox H2O2 prof 0, RBBP9 inhibitor 1, Wee1 degr inh 10*, Arbovirus inh -4, PKD1 kinase inh -5 and p97 ATPase inh 9.
Screening CCOC(=O)c1ccc(-n2c(C)nc3ccc(Br)cc3c2=O)cc1 returned RBBP9 inhibitor 2, Wee1 degr inh 0 and p97 ATPase inh 0.
`COc1ccc(-c2cc(-c3ccccc3)n[nH]2)c(O)c1` gave Redox H2O2 prof -1, RBBP9 inhibitor -5, Wee1 degr inh 10*, Arbovirus inh 16, PKD1 kinase inh 3 and p97 ATPase inh -3.
Screening CCCCN1CC(O)=C(c2nc3ccccc3[nH]2)C1=N returned Redox H2O2 prof 1, RBBP9 inhibitor 4, Wee1 degr inh -1, Arbovirus inh -6, PKD1 kinase inh -12 and p97 ATPase inh 6.
For CCOC(=O)c1c(C)nc(C(Cl)(Cl)Cl)nc1N the results were Redox H2O2 prof -2, RBBP9 inhibitor -5, Wee1 degr inh 2, Arbovirus inh -7, PKD1 kinase inh 2 and p97 ATPase inh -3.
Screening CCOc1ccc(S(=O)(=O)Nc2ccc(O)c(Sc3ncn[nH]3)c2)cc1 returned Redox H2O2 prof 1, RBBP9 inhibitor 1, Wee1 degr inh 29*, Arbovirus inh -1, PKD1 kinase inh 4 and p97 ATPase inh 6.
Screening Cc1nn(-c2nc3ccccc3[nH]2)c(N)c1-c1ccc(Cl)cc1 returned Redox H2O2 prof 0, RBBP9 inhibitor -9, Wee1 degr inh 11*, Arbovirus inh -28, PKD1 kinase inh -11 and p97 ATPase inh 1.
`CC(C)(C)S(=O)(=O)/C(C#N)=N/Nc1ccc(Cl)cc1` gave Redox H2O2 prof -1, RBBP9 inhibitor -10, Wee1 degr inh -3, Arbovirus inh 24, PKD1 kinase inh -3 and p97 ATPase inh 1.

Screening results deposited in PubChem BioAssay by several laboratories.
